This note sets out measurements from ChEMBL document CHEMBL1154441, “Chemotherapy of leishmaniasis part-VIII: synthesis and bioevaluation of novel chalcones” (2008).

Activity calls are given as the source filed them. The calls are words filed in the database; no cut-off is given here.

What all share (format): functional
Experiment [1] relates to Leishmania donovani. The experiment can be described thus: Antileishmanial activity against Leishmania donovani MHOM/IN/Dd8 amastigotes infected in mouse J774A.1 cells assessed as inhibition of parasitic growth at 2 ug/ml after 24 hrs by luciferase activity-based luminescence assay. Particulars: for percent inhibition of intracellular amastigote growth at 2 µg/mL: J774.A1, 24 h, read-out: INH. Summed up: (§1)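 Macrophages seeded 5 × 10⁴ per well in RPMI-1640 + 10% FCS, 37 °C, CO₂; after 24 h infected with stationary-phase luciferase-expressing promastigotes (2.5 × 10⁵ per well) that transform to amastigotes. Medium replaced with compound in complete medium, incubated 37 °C for 24 h or more; then PBS added, mixed 1:1 with Steady-Glo, shaken 1–2 min, luminescence read to give growth inhibition.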

The subject of experiment [2] is Leishmania donovani. As to the kind of experiment: Antileishmanial activity against Leishmania donovani MHOM/IN/Dd8 promastigotes assessed as inhibition of parasitic growth at 2 ug/ml after 72 hrs by luciferase activity-based luminescence assay. Summed up: (§2)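 Late-log luciferase-transfected L. donovani promastigotes (kept at 25 ± 1 °C in medium 199 + 10% FCS under G418) seeded at 5 × 10⁵ per well in medium 199; exposed 72 h to serial dilutions of compound in DMSO, with parallel DMSO dilutions as controls. Aliquot mixed 1:1 with Steady-Glo reagent; luminescence read as RLU and growth inhibition derived from luciferase signal.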

The test system of experiment [3] is Leishmania donovani. The experiment can be described thus: Antileishmanial activity against Leishmania donovani MHOM/IN/Dd8 promastigotes assessed as inhibition of parasitic growth at 5 ug/ml after 72 hrs by luciferase activity-based luminescence assay. Summed up:
as §2

Experiment [4] relates to Leishmania donovani. As to the kind of experiment: Antileishmanial activity against Leishmania donovani MHOM/IN/Dd8 amastigotes infected in mouse J774A.1 cells assessed as inhibition of parasitic growth at 5 ug/ml after 24 hrs by luciferase activity-based luminescence assay. Conditions: for Percent inhibition of intracellular amastigote growth at 5 µg/mL: J774.A1, 24 h, read-out: INH. Summed up:
as §1

The inhibition is the share of the control response that was lost under treatment. Take `CC1=CCCC(C)(C)C1CCC(=O)/C=C/c1ccc(Cl)cc1` (configuration not stated): the percent inhibition of intracellular amastigote growth at 2 µg/mL in experiment [1] turned out to be 88%. The inhibition at 2 µg/mL in experiment [2] stood at 100%. In addition, the inhibition at 5 µg/mL in experiment [3] was 100%. In addition, the Percent inhibition of intracellular amastigote growth at 5 µg/mL in experiment [4] is 93%.

As for `COc1ccc(/C=C/C(=O)CCC2C(C)=CCCC2(C)C)cc1OC` (configuration not stated), the percent inhibition of intracellular amastigote growth at 2 µg/mL in experiment [1] was 79%. Besides, in experiment [2], the inhibition at 2 µg/mL worked out at 100%. For the same compound, the inhibition at 5 µg/mL in experiment [3] was 100%. Moreover, the Percent inhibition of intracellular amastigote growth at 5 µg/mL in experiment [4] is 95%.

Regarding `CC1=CCCC(C)(C)C1CCC(=O)/C=C/c1ccc(OCc2ccccc2)cc1` (configuration not stated), in experiment [2], the inhibition at 2 µg/mL was 61%. The inhibition at 5 µg/mL in experiment [3] is 100%. Moreover, the outcome in experiment [4] was inactive.

On to `CC1=CCCC(C)(C)C1CCC(=O)/C=C/c1ccc([N+](=O)[O-])cc1` (configuration not stated), for which the percent inhibition of intracellular amastigote growth at 2 µg/mL in experiment [1] was 74%. Further, in experiment [2], the inhibition at 2 µg/mL is 95%. In experiment [3], the inhibition at 5 µg/mL was found to be 99%. Further, the Percent inhibition of intracellular amastigote growth at 5 µg/mL in experiment [4] is 80%.

With `CC1=CCCC(C)(C)C1CCC(=O)/C=C/c1ccc(CO)o1` (configuration not stated), the outcome in experiment [1] and in experiment [4] was inactive. Also, the inhibition at 2 µg/mL in experiment [2] turned out to be 65%. In addition, the inhibition at 5 µg/mL in experiment [3] was 93%.

`CC1=CCCC(C)(C)C1CCC(=O)/C=C/c1ccccc1[N+](=O)[O-]` (configuration not stated): the result in experiment [1] and in experiment [4] was inactive. In addition, the inhibition at 2 µg/mL in experiment [2] is 34%. In experiment [3], the inhibition at 5 µg/mL was determined as 53%.

Consider `COc1ccc(/C=C/C(=O)CCC2C(C)=CCCC2(C)C)cc1` (configuration not stated), for which, in experiment [1], the percent inhibition of intracellular amastigote growth at 2 µg/mL was 40%. Also, the inhibition at 2 µg/mL in experiment [2] is 98%. The inhibition at 5 µg/mL in experiment [3] was found to be 98%. Moreover, in experiment [4], the Percent inhibition of intracellular amastigote growth at 5 µg/mL amounted to 81%.

With `CC1=CCCC(C)(C)C1CCC(=O)/C=C/c1ccc(O)cc1` (configuration not stated), the outcome in experiment [1] and in experiment [4] was inactive. Besides, in experiment [2], the inhibition at 2 µg/mL stood at 76%. Also, the inhibition at 5 µg/mL in experiment [3] was 100%.

Consider `COc1cc(/C=C/C(=O)CCC2C(C)=CCCC2(C)C)cc(OC)c1OC` (configuration not stated), for which the outcome in experiment [1] and in experiment [4] was inactive. Besides, the inhibition at 2 µg/mL in experiment [2] stood at 50%. The inhibition at 5 µg/mL in experiment [3] stood at 90%.

With `CC1=CCCC(C)(C)C1CCC(=O)/C=C/c1cccc([N+](=O)[O-])c1` (configuration not stated), the inhibition at 2 µg/mL in experiment [2] worked out at 98%. Moreover, the inhibition at 5 µg/mL in experiment [3] is 99%. Also, in experiment [4], the Percent inhibition of intracellular amastigote growth at 5 µg/mL was 65%.

For `CC1=CCCC(C)(C)C1CCC(=O)/C=C/c1cccnc1` (configuration not stated), the percent inhibition of intracellular amastigote growth at 2 µg/mL in experiment [1] came out at 33%. Moreover, the inhibition at 2 µg/mL in experiment [2] worked out at 100%. Besides, the inhibition at 5 µg/mL in experiment [3] came out at 100%. Also, the Percent inhibition of intracellular amastigote growth at 5 µg/mL in experiment [4] was determined as 92%.
